Results: ChEMBL document CHEMBL2169798, “Discovery of a Plasmodium falciparum glucose-6-phosphate dehydrogenase 6-phosphogluconolactonase inhibitor (R,Z)-N-((1-ethylpyrrolidin-2-yl)methyl)-2-(2-fluorobenzylidene)-3-oxo-3,4-dihydro-2H-benzo[b][1,4]thiazine-6-carboxamide (ML276) that reduces parasite growth in vitro” (J Med Chem, 2012)
Converted amounts (≈) assume the structure as drawn. The source made the active and inactive calls. The rule behind the calls is not given here.

Assays:
[1] = Drug degradation in PBS buffer assessed as compound depletion at pH 7.4 after 24 hrs by RP-LCMS analysis in presence of glutathione; type: physicochemical; conditions: PBS buffer with glutathione, read-out: Drug metabolism
How it was run: (§1)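 Compound from a 1 mM DMSO stock, final 10 μM with 1% DMSO, in PBS pH 7.4 with 5 equivalents glutathione (from a 10 mM PBS stock), shaken in capped glass vials at 23 °C. Aliquots were analysed by RP-HPLC-MS on a C18 column at 0, 0.5, 1, 2, 4, 6, 18 and […]. Percent remaining versus 0 h was taken from peak AUC.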

[2] = Drug degradation in PBS buffer assessed as compound depletion at pH 7.4 after 30 mins by RP-LCMS analysis in presence of glutathione; type: physicochemical; conditions: pH 7.4, 0.5 h; how it was run: as §1
[3] = Chemical stability in PBS buffer at pH 7.4 at 10 uM up to 18 hrs by RP-LCMS analysis in presence of glutathione; type: physicochemical; conditions: pH 7.4, 18 h; how it was run: as §1
[4] = tested on: Plasmodium falciparum; experiment: Antimalarial activity against chloroquine-sensitive Plasmodium falciparum 3D7 cells assessed as Plasmodium falciparum growth inhibition after 72 hrs by isotopic drug sensitivity assay; type: functional, organism-based; conditions: 3D7, 72 h
How it was run: (§2)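 Infected RBCs plated at 0.25% parasitemia (>70% rings), 1.25% hematocrit, hypoxanthine-free medium; serial compound concentrations, chloroquine control. 48 h incubation, then 0.5 μCi 3H-hypoxanthine for another 24 h. Cells harvested on glass fibre filters, radioactivity counted as growth measure. IC50 by non-linear regression; run twice, each in triplicate.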

[5] = target: Glucose-6-phosphate 1-dehydrogenase (Homo sapiens, UniProt P11413); experiment: Inhibition of human glucose-6-phosphate dehydrogenase after 90 mins by resazurin/diaphorasecoupled assay
Chain of Glucose-6-phosphate 1-dehydrogenase (Homo sapiens, UniProt P11413) (P11413 whole entry): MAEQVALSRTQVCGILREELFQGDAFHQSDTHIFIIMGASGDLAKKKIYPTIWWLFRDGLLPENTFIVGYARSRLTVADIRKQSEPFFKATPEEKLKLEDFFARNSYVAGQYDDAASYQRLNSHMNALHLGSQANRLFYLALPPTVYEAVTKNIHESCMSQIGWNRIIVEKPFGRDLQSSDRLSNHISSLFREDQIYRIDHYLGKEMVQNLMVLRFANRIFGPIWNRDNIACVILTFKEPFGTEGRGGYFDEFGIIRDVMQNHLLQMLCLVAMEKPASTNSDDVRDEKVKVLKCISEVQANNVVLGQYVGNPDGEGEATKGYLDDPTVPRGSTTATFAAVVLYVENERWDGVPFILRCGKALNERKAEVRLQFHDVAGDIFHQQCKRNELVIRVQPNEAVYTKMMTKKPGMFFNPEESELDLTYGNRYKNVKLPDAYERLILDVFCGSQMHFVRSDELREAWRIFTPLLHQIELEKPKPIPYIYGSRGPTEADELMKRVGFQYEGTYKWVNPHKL
How it was run: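 Dose response with a top final concentration of […] and 0.8% final DMSO, in 50 mM Tris pH 7.5, 0.005% Tween 20 and 1 mg/mL BSA. The enzyme solution held 0.05 μg/mL hG6PD. The substrate solution held 0.64 mM G6P, 12 μM NADP+, 6.6 mM MgCl2, 2 U/mL diaphorase and 0.28 mM resazurin.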

[6] = tested on: Liver; experiment: Stability in mouse liver microsomes assessed as compound remaining after 1 hr; type: ADME, Microsome
[7] = Aqueous solubility in PBS buffer at pH 7.4; type: physicochemical
[8] = tested on: Plasma; experiment: Plasma protein binding in mouse at 10 uM; type: ADME, cell-free
[9] = tested on: Plasmodium falciparum; experiment: Antimalarial activity against chloroquine-resistant Plasmodium falciparum Dd2 cells assessed as Plasmodium falciparum growth inhibition after 72 hrs by isotopic drug sensitivity assay; type: functional, organism-based; conditions: Dd2, 72 h; how it was run: as §2
[10] = Aqueous solubility in pION's buffer at pH 5; type: physicochemical
[11] = Aqueous solubility in pION's buffer at pH 6.2; type: physicochemical
[12] = target: T1, Glucose-6-phosphate 1-dehydrogenase (Plasmodium falciparum, UniProt Q25856); experiment: Inhibition of Plasmodium falciparum glucose-6-phosphate dehydrogenase after 45 mins by orthogonal assay
T1 sequence (Q25856 whole entry): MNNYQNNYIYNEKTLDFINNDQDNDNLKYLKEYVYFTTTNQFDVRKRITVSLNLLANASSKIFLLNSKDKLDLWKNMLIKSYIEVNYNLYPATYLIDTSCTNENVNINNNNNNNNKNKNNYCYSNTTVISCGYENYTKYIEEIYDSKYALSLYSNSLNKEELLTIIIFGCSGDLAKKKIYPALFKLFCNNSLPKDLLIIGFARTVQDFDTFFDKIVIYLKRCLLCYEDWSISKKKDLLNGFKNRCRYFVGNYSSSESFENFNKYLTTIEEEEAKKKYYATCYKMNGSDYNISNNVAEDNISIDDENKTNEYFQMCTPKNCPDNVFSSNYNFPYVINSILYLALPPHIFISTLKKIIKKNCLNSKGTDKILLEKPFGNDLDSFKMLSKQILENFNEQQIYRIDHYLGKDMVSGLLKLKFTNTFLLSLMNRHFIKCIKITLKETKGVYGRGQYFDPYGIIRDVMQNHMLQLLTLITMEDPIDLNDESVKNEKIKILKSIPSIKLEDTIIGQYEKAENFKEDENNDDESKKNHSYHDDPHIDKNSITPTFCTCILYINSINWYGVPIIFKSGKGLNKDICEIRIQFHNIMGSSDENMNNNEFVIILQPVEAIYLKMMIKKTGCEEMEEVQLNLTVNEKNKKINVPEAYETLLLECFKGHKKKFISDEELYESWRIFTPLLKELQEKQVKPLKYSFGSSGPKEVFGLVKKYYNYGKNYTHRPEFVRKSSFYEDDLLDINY
How it was run: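 Direct NADPH read without coupling: PfGluPho (0.4 μg/mL enzyme solution) in 50 mM Tris pH 7.5, 0.005% Tween 20, 1 mg/mL BSA; substrate 40 μM G6P, 6 μM NADP+, 6.6 mM MgCl2.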

[13] = tested on: Plasmodium falciparum; experiment: Mixed type inhibition of Plasmodium falciparum glucose-6-phosphate dehydrogenase-6-phosphogluconolactonase using NADP+ as substrate by Lineweaver-Burk plot analysis
How it was run: (§3)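 PfGluPho at 0.2 μg/mL final, with 0.005% Tween 20, 3.3 mM MgCl2, 1 mM TCEP and 0.05 M Tris. G6P was varied at 5 μM NADP+; NADP+ was varied at 25 μM G6P. Compound was titrated at the same time. NADPH fluorescence (ex340/em460) was followed for 10 min and initial slopes taken. Lineweaver-Burk plots gave Km and Vmax, and α came from a rate equation.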

[14] = tested on: Plasma; experiment: Plasma protein binding in human at 10 uM; type: ADME, cell-free
[15] = tested on: Hepatocyte; experiment: Toxicity against Fa2N-4 immortalized human hepatocytes; type: cell-based; conditions: read-out: LC50 (the source's name)
[16] = tested on: Plasmodium falciparum; experiment: Competitive inhibition of Plasmodium falciparum glucose-6-phosphate dehydrogenase-6-phosphogluconolactonase using glucose-6-phosphate as substrate by Lineweaver-Burk plot analysis; how it was run: as §3
[17] = tested on: Plasma; experiment: Plasma protein binding in mouse at 1 uM; type: ADME, cell-free
[18] = tested on: Liver microsomes; experiment: Stability in human liver microsomes assessed as compound remaining after 1 hr; type: ADME, Microsome
[19] = Blood brain barrier permeability of the compound at pH 7.4 by PAMPA; type: ADME
[20] = tested on: Plasma; experiment: Stability in mouse plasma assessed as compound remaining after 3 hrs; type: ADME, cell-free
[21] = Permeability of the compound at donor pH 7.4 by PAMPA; type: ADME
[22] = Permeability of the compound at donor pH 5 by PAMPA; type: ADME
[23] = tested on: Plasma; experiment: Stability in human plasma assessed as compound remaining after 3 hrs; type: ADME, cell-free
[24] = tested on: Plasma; experiment: Plasma protein binding in human at 1 uM; type: ADME, cell-free
[25] = target: T1, Glucose-6-phosphate 1-dehydrogenase; experiment: Inhibition of Plasmodium falciparum glucose-6-phosphate dehydrogenase after 2 hrs by resazurin/diaphorasecoupled assay
[26] = Permeability of the compound at donor pH 6.2 by PAMPA; type: ADME
[27] = Aqueous solubility in pION's buffer at pH 7.4; type: physicochemical

Question: Which degraded at 24 h [1] does the source give for `C=C(CC)C(=O)c1ccc(OCC(=O)O)c(Cl)c1Cl` [ETHACRYNIC ACID] here?
Answer: 97%

Question: And the Drug metabolism [2]?
Answer: Active

Question: And the Stability [3]?
Answer: Stable

Question: For `CCN1CCC[C@@H]1CNC(=O)c1ccc2c(c1)NC(=O)/C(=C/c1ccccc1F)S2`, which IC50 [4] is on record?
Answer: 2.34 µM

Question: And the IC50 [5]?
Answer: > 80 µM

Question: What about the Stability [6] of the same molecule?
Answer: 37.57%

Question: And the solubility [7]?
Answer: 166 µM (≈ 70.6 µg/mL)

Question: What about the PPB [8] of the same molecule?
Answer: 98.34%

Question: What about the IC50 [9] of the same molecule?
Answer: 3.71 µM

Question: And the solubility [10]?
Answer: > 296 µM

Question: What about the solubility [11] of the same molecule?
Answer: > 296 µM

Question: And the IC50 [12]?
Answer: 1.9 µM

Question: What about the inhibition [13] of the same molecule?
Answer: Active

Question: What about the PPB [14] of the same molecule?
Answer: 97.98%

Question: What about the CC50 [15] of the same molecule?
Answer: > 50 µM

Question: What about the inhibition [16] of the same molecule?
Answer: Active

Question: And the PPB [17]?
Answer: 98.95%

Question: And the Stability [18]?
Answer: 60.53%

Question: What about the permeability [19] of the same molecule?
Answer: 2330 nm/s

Question: What about the Stability [20] of the same molecule?
Answer: 80.84%

Question: And the permeability [21]?
Answer: 8060 nm/s

Question: What about the permeability [22] of the same molecule?
Answer: 290 nm/s

Question: What about the Stability [23] of the same molecule?
Answer: 90.98%

Question: And the PPB [24]?
Answer: 98.39%

Question: And the IC50 [25]?
Answer: 0.9 µM

Question: And the permeability [26]?
Answer: 7370 nm/s

Question: What about the solubility [27] of the same molecule?
Answer: 69 µM (≈ 29.4 µg/mL)
